Reference: ChEMBL document CHEMBL1687811, “Outbreak of meropenem-resistant Serratia marcescens comediated by chromosomal AmpC beta-lactamase overproduction and outer membrane protein loss” (2010)
In brackets after ≈: the same amount, converted by molar mass.

Experiments:
[1] = test system: Serratia marcescens; assay: Antimicrobial activity against beta-lactamase ompC intact/ompF deficient Serratia marcescens isolate YMC0564 by agar dilution method; type: functional
How it was run: (§1)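 MICs by agar dilution following CLSI guidelines, with E. coli ATCC 25922 and P. aeruginosa ATCC 27853 as MIC reference strains. Where added, clavulanic acid served as the ESBL inhibitor and phenyl-arginine-β-naphthylamide as the efflux-pump inhibitor, each incorporated into the susceptibility test.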

[2] = test system: Escherichia coli; assay: Antimicrobial activity against azide-resistant Escherichia coli J53 by agar dilution method in presence 4 ug/ml of clavulanic acid; type: functional; how it was run: as §1
[3] = test system: Serratia marcescens; assay: Antimicrobial activity against beta-lactamase ompC intact/ompF deficient Serratia marcescens isolate YMC0583 by agar dilution method; type: functional; how it was run: as §1
[4] = test system: Serratia marcescens; assay: Antimicrobial activity against Serratia marcescens ATCC 8100 by agar dilution method in presence of 4 ug/ml of clavulanic acid; type: functional; how it was run: as §1
[5] = test system: Serratia marcescens; assay: Antimicrobial activity against beta-lactamase ompC intact/ompF deficient Serratia marcescens isolate YMC0547 by agar dilution method; type: functional; how it was run: as §1
[6] = test system: Serratia marcescens; assay: Antimicrobial activity against Serratia marcescens ATCC 8100 by agar dilution method in presence of 300 ug/ml of boronic acid; type: functional
How it was run: (§2)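 MICs by agar dilution following CLSI guidelines, with E. coli ATCC 25922 and P. aeruginosa ATCC 27853 as MIC reference strains. Where an inhibitor was added, boronic acid or cloxacillin served as the AmpC inhibitor.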

[7] = test system: Serratia marcescens; assay: Antimicrobial activity against beta-lactamase ompC intact/ompF deficient Serratia marcescens isolate YMC0573 by agar dilution method; type: functional; how it was run: as §1
[8] = test system: Serratia marcescens; assay: Antimicrobial activity against beta-lactamase ompC intact/ompF deficient Serratia marcescens isolate YMC0582 by agar dilution method; type: functional; how it was run: as §1
[9] = test system: Escherichia coli; assay: Antimicrobial activity against azide-resistant Escherichia coli J53 by agar dilution method
[10] = test system: Serratia marcescens; assay: Antimicrobial activity against beta-lactamase ompC intact/ompF deficient Serratia marcescens isolate YMC0566 by agar dilution method; type: functional; how it was run: as §1
[11] = test system: Serratia marcescens; assay: Antimicrobial activity against beta-lactamase AmpC producing meropenem-resistant Serratia marcescens by agar dilution method in presence of 4 ug/ml of clavulanic acid; type: functional; how it was run: as §1
[12] = test system: Serratia marcescens; assay: Antimicrobial activity against Serratia marcescens ATCC 8100 by agar dilution method in presence of 250 ug/ml of cloxacillin; type: functional; how it was run: as §2
[13] = test system: Serratia marcescens; assay: Antimicrobial activity against Serratia marcescens ATCC 8100 by agar dilution method in presence of 20 ug/ml of phenyl-arginine-beta-naphthylamide; type: functional; how it was run: as §1
[14] = test system: Serratia marcescens; assay: Antimicrobial activity against beta-lactamase ompC intact/ompF deficient Serratia marcescens isolate YMC0579 by agar dilution method; type: functional; how it was run: as §1
[15] = test system: Serratia marcescens; assay: Antimicrobial activity against beta-lactamase ompC intact/ompF deficient Serratia marcescens isolate YMC0570 by agar dilution method; type: functional; how it was run: as §1
[16] = test system: Serratia marcescens; assay: Antimicrobial activity against beta-lactamase ompC intact/ompF deficient Serratia marcescens isolate YMC0584 by agar dilution method; type: functional; how it was run: as §1
[17] = test system: Serratia marcescens; assay: Antimicrobial activity against beta-lactamase ompC/ompF deficient Serratia marcescens ATCC 8100 by agar dilution method; type: functional
[18] = test system: Serratia marcescens; assay: Antimicrobial activity against Serratia marcescens ATCC 8100 by agar dilution method; type: functional; how it was run: as §2
[19] = test system: Serratia marcescens; assay: Antimicrobial activity against beta-lactamase AmpC producing meropenem-resistant Serratia marcescens by agar dilution method; type: functional; how it was run: as §1

C[C@@H](O)[C@H]1C(=O)N2C(C(=O)O)=C(S[C@@H]3CN[C@H](C(=O)N(C)C)C3)[C@H](C)[C@H]12 [MEROPENEM]
MIC [1]: 16 µg/mL (≈ 41.7 µM) | MIC [2]: 0.015 µg/mL | MIC [3]: 16 µg/mL (≈ 41.7 µM) | MIC [4]: 16 µg/mL | MIC [5]: 32 µg/mL (≈ 83.4 µM) | MIC [6]: 1 µg/mL | MIC [7]: 16 µg/mL (≈ 41.7 µM) | MIC [8]: 16 µg/mL (≈ 41.7 µM) | MIC [9]: 0.03 µg/mL (≈ 0.0782 µM) | MIC [10]: 16 µg/mL (≈ 41.7 µM) | MIC [11]: 0.015 µg/mL | MIC [12]: 0.008 µg/mL | MIC [13]: 8 µg/mL | MIC [14]: 16 µg/mL (≈ 41.7 µM) | MIC [15]: 16 µg/mL (≈ 41.7 µM) | MIC [16]: 16 µg/mL (≈ 41.7 µM) | MIC [17]: 0.25 µg/mL (≈ 0.652 µM) | MIC [18]: 16 µg/mL (≈ 41.7 µM) | MIC [19]: 0.015 µg/mL (≈ 0.0391 µM)

C[C@@H](O)[C@H]1C(=O)N2C(C(=O)O)=C(SCCNC=N)C[C@H]12 [IMIPENEM ANHYDROUS]
MIC [1]: 4 µg/mL (≈ 13.4 µM) | MIC [2]: 0.12 µg/mL | MIC [3]: 4 µg/mL (≈ 13.4 µM) | MIC [4]: 4 µg/mL | MIC [5]: 8 µg/mL (≈ 26.7 µM) | MIC [6]: 0.5 µg/mL | MIC [7]: 4 µg/mL (≈ 13.4 µM) | MIC [8]: 4 µg/mL (≈ 13.4 µM) | MIC [10]: 4 µg/mL (≈ 13.4 µM) | MIC [11]: 0.06 µg/mL | MIC [12]: 0.094 µg/mL | MIC [13]: 4 µg/mL | MIC [14]: 4 µg/mL (≈ 13.4 µM) | MIC [15]: 4 µg/mL (≈ 13.4 µM) | MIC [16]: 8 µg/mL (≈ 26.7 µM) | MIC [17]: 0.02 µg/mL (≈ 0.0668 µM) | MIC [18]: 4 µg/mL (≈ 13.4 µM) | MIC [19]: 0.12 µg/mL (≈ 0.401 µM)

C[C@H]1[C@H](NC(=O)/C(=N\OC(C)(C)C(=O)O)c2csc(N)n2)C(=O)N1S(=O)(=O)O [AZTREONAM]
MIC [18]: 64 µg/mL (≈ 147 µM) | MIC [19]: 8 µg/mL (≈ 18.4 µM)

CO[C@@]1(NC(=O)Cc2cccs2)C(=O)N2C(C(=O)O)=C(COC(N)=O)CS[C@@H]21 [CEFOXITIN]
MIC [9]: 4 µg/mL (≈ 9.36 µM) | MIC [18]: > 256 µg/mL | MIC [19]: 4 µg/mL (≈ 9.36 µM)

CCN1CCN(C(=O)N[C@@H](C(=O)N[C@@H]2C(=O)N3[C@@H]2SC(C)(C)[C@@H]3C(=O)O)c2ccccc2)C(=O)C1=O [PIPERACILLIN]
MIC [9]: 1 µg/mL (≈ 1.93 µM) | MIC [18]: > 256 µg/mL | MIC [19]: > 256 µg/mL

GENTAMICIN
MIC [18]: > 256 µg/mL | MIC [19]: 32 µg/mL

CC(C)(O/N=C(\C(=O)N[C@@H]1C(=O)N2C(C(=O)[O-])=C(C[n+]3ccccc3)CS[C@H]12)c1csc(N)n1)C(=O)O [CEFTAZIDIME]
MIC [9]: 0.25 µg/mL (≈ 0.457 µM) | MIC [18]: 128 µg/mL (≈ 234 µM) | MIC [19]: 2 µg/mL (≈ 3.66 µM)

CO/N=C(\C(=O)N[C@@H]1C(=O)N2C(C(=O)O)=C(COC(C)=O)CS[C@H]12)c1csc(N)n1 [CEFOTAXIME]
MIC [9]: ≤ 0.12 µg/mL | MIC [18]: > 256 µg/mL | MIC [19]: 32 µg/mL (≈ 70.3 µM)

O=C(O)c1cn(C2CC2)c2cc(N3CCNCC3)c(F)cc2c1=O [CIPROFLOXACIN]
MIC [18]: 8 µg/mL (≈ 24.1 µM) | MIC [19]: ≤ 0.12 µg/mL
